Reference: ChEMBL document CHEMBL1926530, “Novel pyrazolo[1,5-a]pyridines as p110α-selective PI3 kinase inhibitors: Exploring the benzenesulfonohydrazide SAR” (Bioorg Med Chem, 2012)

Experiments:
[1] = target: Insulin receptor (Homo sapiens) (UniProt P06213); test: Inhibition of IR assessed as residual activity at 1 uM
[2] = Cytotoxicity against human NZB5 cells assessed as inhibition of [3H]thymidine incorporation measured after 5 days; type: functional, cell-based
Method in brief: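 Early-passage lines grown in α-MEM with insulin, transferrin, selenite and 5% FBS. Wells seeded with 1000 cells; inhibitor in dilution steps up to a maximum of 20. Five days under 5% O₂/5% CO₂/90% N₂, ³H-thymidine added for the last 6 h. Duplicates per dose; fit y = y₀ + ae^−bx; IC50 = 50% reduction in incorporation.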

[3] = Tmax in CD1 mouse at 10 mg/kg, ip; type: ADME, organism-based; design: dose 10 mg/kg, route intraperitoneal; conditions: in vivo
Method in brief: (§1)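 Age-matched specific pathogen-free male CD-1 mice; single 10 mg/kg i.p. dose in 5% DMSO, 45% PEG-400, 20% 2-hydroxypropyl-β-cyclodextrin, 30% water. Blood sampled at multiple times post-dose; plasma taken after centrifugation (10 min, 6000 rpm, 20 °C). Plasma analysed by LC-MS/MS; parameters from non-compartmental analysis.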

[4] = target: Phosphatidylinositol 4,5-bisphosphate 3-kinase catalytic subunit alpha isoform (Homo sapiens, UniProt P42336, E545K); test: Inhibition of recombinant PI3K p110alpha E545K mutant using L-alpha-phosphatidylinositol as substrate and [gamma33P]ATP after 60 mins by thin layer chromatographic technique
[5] = target: T1, Phosphatidylinositol 4,5-bisphosphate 3-kinase catalytic subunit delta isoform (Homo sapiens, UniProt O00329); test: Inhibition of recombinant PI3K p110delta using L-alpha-phosphatidylinositol as substrate and [gamma33P]ATP after 60 mins by thin layer chromatographic technique
T1 sequence (O00329 whole entry): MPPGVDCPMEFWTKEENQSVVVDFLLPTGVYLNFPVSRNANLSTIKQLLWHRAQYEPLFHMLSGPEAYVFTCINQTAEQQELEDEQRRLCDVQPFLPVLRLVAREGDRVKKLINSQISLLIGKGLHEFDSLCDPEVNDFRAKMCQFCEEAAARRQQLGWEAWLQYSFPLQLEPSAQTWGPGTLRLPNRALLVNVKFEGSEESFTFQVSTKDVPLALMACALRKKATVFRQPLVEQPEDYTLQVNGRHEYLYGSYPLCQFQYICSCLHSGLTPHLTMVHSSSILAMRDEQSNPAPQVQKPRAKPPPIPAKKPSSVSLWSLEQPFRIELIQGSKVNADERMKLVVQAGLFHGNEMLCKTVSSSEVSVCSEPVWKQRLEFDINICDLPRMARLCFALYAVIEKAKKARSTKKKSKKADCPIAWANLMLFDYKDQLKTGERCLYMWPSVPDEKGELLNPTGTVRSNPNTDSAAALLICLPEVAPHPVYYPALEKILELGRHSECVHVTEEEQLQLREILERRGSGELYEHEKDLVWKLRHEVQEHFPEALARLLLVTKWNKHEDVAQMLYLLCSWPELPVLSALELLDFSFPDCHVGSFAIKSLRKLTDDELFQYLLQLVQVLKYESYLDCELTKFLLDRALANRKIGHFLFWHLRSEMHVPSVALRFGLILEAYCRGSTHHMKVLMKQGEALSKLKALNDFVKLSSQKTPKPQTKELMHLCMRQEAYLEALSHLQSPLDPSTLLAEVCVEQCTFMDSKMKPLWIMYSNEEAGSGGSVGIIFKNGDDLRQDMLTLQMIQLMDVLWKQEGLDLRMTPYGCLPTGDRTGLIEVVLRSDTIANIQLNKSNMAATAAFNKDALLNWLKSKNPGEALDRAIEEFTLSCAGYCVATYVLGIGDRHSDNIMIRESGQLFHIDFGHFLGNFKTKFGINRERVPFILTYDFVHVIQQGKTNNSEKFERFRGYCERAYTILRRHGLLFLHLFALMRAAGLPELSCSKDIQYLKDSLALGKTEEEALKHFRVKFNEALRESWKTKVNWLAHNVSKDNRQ
Method in brief: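 In-house recombinant enzyme (0.1 µg) with L-α-phosphatidylinositol in 40 mM Tris-HCl pH 7.4, 200 mM NaCl, 1 mM EDTA; DMSO 1% final. Started with 5 mM MgCl₂, 100 µM ATP plus [γ-³³P]ATP; 1 h at room temperature, stopped with 1 M HCl. Lipids extracted, separated by TLC, phosphorimaged. Nine inhibitor concentrations; two experiments, IC50 averaged.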

[6] = Terminal half life in CD1 mouse at 10 mg/kg, ip; type: ADME, organism-based; design: dose 10 mg/kg, route intraperitoneal; conditions: in vivo, read-out: beta t1/2 (converted); method in brief: as §1
[7] = target: Phosphatidylinositol 4,5-bisphosphate 3-kinase catalytic subunit alpha isoform (Homo sapiens, UniProt P42336, H1047R); test: Inhibition of PI3K […] H1047R mutant-mediated PKB phosphorylation at Ser473 in human HCT116 cells after 15 mins by immunoblot analysis; type: cell-based, HCT-116
Method in brief: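 HCT-116 cells in MEM alpha with 10% FBS and penicillin/streptomycin, seeded, grown 1 day, then starved overnight serum-free. Inhibitor in DMSO (0.1% final) at varying concentrations for 15 min, then 500 nM insulin for 5 min. Lysates immunoblotted for phospho-PKB at Ser473 or Thr308.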

[8] = AUC (0 to infinity) in CD1 mouse at 10 mg/kg, ip; type: ADME, organism-based; design: time infinity, dose 10 mg/kg, route intraperitoneal; conditions: plasma; method in brief: as §1
Mus musculus = test: Toxicity in Rag1 knockout mouse xenografted with human HCT116 cells assessed as body weight loss at 40 mg/kg, ip QD measured on day 7 relative to untreated control; type: organism-based, HCT-116; design: dose 40 mg/kg, route intraperitoneal; conditions: in vivo
Method in brief: (§2)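 Male Rag1−/− mice (age-matched, SPF) inoculated s.c. with 5 × 10⁶ HCT-116 cells in PBS. Dosing started at ~150 mm³ tumours: q.d. i.p. in 7.5% DMSO, 42.5% PEG-400, 20% 2-hydroxypropyl-β-cyclodextrin, 30% water; controls received vehicle. Volume = (L × w²) × π/6, measured three times weekly; bodyweight daily. Treatment stopped if mean weight loss >15%; 1-way ANOVA with Holm–Sidak.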

HCT-116 = test: Antitumor activity against human HCT116 cells xenografted in Rag1knockout mouse assessed as tumor growth delay at 40 mg/kg, ip QD measured on day 7 relative to untreated control; type: functional; conditions: route intraperitoneal; method in brief: as §2
[9] = target: Dual specificity mitogen-activated protein kinase kinase 1 (Homo sapiens) (UniProt Q02750); test: Inhibition of MKK1 assessed as residual activity at 10 uM
[10] = target: Misshapen-like kinase 1 (Homo sapiens) (UniProt Q8N4C8); test: Inhibition of MINK1 assessed as residual activity at 1 uM
[11] = target: High affinity nerve growth factor receptor (Homo sapiens) (UniProt P04629); test: Inhibition of TrkA assessed as residual activity at 1 uM
[12] = Inhibition of DNA-PK

Sequence of Misshapen-like kinase 1 (Homo sapiens) (Q8N4C8 whole entry, looked up): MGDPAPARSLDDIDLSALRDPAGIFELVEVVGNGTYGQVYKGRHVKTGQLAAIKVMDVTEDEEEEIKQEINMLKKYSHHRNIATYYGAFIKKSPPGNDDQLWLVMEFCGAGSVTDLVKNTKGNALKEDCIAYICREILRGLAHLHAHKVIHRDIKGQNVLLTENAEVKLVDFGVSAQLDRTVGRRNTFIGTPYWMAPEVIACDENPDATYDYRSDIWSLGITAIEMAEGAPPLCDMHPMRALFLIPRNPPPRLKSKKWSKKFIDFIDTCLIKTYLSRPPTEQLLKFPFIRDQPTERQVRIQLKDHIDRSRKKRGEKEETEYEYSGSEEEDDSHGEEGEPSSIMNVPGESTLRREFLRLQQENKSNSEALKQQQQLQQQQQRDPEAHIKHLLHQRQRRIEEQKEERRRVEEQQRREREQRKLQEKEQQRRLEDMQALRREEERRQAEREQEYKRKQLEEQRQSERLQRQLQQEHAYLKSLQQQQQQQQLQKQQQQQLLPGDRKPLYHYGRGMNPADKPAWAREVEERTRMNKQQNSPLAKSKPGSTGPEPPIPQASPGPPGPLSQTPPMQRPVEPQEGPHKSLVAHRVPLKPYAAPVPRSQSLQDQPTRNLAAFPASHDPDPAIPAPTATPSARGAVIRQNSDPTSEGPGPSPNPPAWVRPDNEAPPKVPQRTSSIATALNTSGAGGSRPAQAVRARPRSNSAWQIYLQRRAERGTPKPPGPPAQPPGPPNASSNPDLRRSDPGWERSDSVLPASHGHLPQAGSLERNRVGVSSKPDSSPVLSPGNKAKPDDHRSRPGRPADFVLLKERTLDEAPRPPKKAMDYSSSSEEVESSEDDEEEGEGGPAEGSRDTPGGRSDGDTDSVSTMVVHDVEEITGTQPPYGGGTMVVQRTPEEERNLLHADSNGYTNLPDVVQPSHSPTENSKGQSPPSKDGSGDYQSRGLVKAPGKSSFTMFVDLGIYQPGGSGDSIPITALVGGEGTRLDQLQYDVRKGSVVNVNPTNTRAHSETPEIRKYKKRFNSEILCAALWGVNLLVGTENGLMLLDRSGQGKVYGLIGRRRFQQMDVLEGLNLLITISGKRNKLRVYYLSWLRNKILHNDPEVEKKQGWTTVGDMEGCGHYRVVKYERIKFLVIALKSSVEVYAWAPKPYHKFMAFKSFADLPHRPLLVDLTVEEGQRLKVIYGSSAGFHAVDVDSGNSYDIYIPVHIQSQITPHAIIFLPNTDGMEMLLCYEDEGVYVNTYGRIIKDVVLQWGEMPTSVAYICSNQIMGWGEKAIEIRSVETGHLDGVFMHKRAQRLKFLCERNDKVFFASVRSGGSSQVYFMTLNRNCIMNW
Sequence of Phosphatidylinositol 4,5-bisphosphate 3-kinase catalytic subunit alpha isoform (Homo sapiens, UniProt P42336, E545K) (P42336 whole entry E545K, canonical isoform): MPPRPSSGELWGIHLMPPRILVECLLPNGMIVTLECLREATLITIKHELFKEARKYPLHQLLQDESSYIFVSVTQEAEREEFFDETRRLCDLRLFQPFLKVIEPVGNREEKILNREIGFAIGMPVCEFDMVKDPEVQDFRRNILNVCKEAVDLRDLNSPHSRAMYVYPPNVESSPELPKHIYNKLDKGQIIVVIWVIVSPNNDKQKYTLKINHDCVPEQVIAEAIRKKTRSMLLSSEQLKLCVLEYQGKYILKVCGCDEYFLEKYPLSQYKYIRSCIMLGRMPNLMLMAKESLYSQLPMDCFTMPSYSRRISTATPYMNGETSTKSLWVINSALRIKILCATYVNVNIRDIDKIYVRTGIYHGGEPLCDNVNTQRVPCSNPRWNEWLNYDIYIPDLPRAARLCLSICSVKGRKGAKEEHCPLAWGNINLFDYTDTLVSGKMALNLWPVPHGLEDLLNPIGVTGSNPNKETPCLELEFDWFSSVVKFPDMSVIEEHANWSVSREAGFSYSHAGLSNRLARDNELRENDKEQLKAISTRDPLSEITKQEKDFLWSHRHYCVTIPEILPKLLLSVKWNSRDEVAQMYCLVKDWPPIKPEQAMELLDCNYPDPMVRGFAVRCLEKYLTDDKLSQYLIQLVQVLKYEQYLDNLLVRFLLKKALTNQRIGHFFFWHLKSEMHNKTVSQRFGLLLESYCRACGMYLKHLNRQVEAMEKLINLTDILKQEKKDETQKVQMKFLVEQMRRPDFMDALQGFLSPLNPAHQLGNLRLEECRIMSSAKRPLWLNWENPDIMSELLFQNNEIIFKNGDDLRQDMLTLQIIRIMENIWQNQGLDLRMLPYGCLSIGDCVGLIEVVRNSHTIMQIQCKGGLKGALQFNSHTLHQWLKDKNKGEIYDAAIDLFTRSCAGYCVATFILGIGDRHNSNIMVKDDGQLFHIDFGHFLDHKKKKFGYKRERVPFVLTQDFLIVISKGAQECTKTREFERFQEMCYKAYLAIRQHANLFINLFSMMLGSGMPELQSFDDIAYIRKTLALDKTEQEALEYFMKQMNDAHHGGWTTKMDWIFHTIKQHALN
Sequence of High affinity nerve growth factor receptor (Homo sapiens) (P04629 33-796 limits assumed): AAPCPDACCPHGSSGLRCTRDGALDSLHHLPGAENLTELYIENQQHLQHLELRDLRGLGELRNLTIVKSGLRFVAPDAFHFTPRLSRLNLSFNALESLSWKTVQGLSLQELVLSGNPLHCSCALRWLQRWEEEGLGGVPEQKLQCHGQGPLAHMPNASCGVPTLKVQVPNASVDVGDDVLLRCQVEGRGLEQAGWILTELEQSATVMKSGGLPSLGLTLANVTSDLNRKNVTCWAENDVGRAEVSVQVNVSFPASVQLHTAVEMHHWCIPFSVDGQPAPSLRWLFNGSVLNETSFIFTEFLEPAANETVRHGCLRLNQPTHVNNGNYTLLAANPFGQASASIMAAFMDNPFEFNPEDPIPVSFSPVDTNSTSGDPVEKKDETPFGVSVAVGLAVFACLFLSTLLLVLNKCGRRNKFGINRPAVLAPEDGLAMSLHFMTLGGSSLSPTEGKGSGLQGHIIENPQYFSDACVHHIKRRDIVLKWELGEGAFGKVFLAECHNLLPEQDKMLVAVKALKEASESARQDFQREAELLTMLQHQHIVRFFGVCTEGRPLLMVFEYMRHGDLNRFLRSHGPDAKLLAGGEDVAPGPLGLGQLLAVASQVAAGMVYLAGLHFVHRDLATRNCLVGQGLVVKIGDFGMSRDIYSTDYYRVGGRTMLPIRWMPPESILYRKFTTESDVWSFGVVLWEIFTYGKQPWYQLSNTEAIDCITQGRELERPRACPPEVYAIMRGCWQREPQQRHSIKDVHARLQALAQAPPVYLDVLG
Sequence of Insulin receptor (Homo sapiens) (P06213 28-758 limits assumed): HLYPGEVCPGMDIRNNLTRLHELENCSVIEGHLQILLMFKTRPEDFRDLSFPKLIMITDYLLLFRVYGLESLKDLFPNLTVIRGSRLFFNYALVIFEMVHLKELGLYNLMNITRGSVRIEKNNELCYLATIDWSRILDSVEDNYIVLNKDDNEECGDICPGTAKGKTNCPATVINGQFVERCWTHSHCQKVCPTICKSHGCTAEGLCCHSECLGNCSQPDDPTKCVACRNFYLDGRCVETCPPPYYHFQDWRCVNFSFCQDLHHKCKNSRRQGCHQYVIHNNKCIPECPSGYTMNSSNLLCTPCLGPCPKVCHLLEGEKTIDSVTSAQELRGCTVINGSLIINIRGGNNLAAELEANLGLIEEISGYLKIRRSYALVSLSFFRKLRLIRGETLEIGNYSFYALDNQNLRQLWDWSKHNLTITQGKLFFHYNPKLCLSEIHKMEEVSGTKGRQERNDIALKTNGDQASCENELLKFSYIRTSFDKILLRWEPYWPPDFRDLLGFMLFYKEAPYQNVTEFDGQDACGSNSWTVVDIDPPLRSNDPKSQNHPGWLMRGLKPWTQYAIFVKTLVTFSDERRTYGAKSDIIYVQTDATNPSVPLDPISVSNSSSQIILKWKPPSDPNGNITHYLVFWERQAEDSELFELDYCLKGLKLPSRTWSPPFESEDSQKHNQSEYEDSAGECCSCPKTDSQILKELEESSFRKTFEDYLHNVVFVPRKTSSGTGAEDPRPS
Sequence of Insulin receptor (Homo sapiens) (P06213 763-1382 limits assumed): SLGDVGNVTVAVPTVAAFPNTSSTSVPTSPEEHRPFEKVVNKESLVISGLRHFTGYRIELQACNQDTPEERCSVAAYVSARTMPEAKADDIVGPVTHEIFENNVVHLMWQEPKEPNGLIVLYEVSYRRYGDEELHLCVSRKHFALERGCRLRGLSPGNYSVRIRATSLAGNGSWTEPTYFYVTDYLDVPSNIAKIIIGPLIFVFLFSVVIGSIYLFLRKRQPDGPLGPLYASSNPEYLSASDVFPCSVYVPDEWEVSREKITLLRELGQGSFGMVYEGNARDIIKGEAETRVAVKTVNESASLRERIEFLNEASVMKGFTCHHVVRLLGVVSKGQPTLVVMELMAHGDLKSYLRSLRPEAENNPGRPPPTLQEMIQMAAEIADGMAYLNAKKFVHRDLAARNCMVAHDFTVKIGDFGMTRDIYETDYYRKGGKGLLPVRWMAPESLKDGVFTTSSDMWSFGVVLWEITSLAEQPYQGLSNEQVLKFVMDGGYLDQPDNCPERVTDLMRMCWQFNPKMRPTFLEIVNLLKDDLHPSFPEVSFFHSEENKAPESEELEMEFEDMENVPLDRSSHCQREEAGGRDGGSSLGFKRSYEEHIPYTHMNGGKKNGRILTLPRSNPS
Sequence of Dual specificity mitogen-activated protein kinase kinase 1 (Homo sapiens) (Q02750 whole entry): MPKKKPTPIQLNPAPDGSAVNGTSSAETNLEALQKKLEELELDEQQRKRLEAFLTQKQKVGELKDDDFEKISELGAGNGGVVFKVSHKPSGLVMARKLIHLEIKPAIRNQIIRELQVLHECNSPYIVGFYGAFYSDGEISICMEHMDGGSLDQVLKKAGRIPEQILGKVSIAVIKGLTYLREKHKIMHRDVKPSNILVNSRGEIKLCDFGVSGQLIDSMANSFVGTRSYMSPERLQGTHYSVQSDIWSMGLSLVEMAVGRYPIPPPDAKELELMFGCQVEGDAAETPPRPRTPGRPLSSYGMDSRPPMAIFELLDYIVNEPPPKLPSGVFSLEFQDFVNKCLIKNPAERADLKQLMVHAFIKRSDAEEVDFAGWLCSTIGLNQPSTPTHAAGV
Sequence of Phosphatidylinositol 4,5-bisphosphate 3-kinase catalytic subunit alpha isoform (Homo sapiens, UniProt P42336, H1047R) (P42336 whole entry H1047R, canonical isoform): as the sequence (P42336 whole entry E545K, canonical isoform) above, with K545E, H1047R counted along it

`Cc1ccc([N+](=O)[O-])cc1S(=O)(=O)N(CCO)/N=C/c1cnn2ccc(C#N)cc12` gave an Activity [1] of 76%, an IC50 [2] of 60 nM and a Tmax [3] of 5 min. The IC50 [4] was 0.8 nM, the IC50 [5] was 54 nM and the half-life [6] was 67.8 min. For the same compound, the IC50 [7] was 82 nM, the AUC(0-inf) [8] was 3.16 µM·h and the Activity (Mus musculus) was over 15%. For the same compound, the Activity (HCT-116) was 43.8%, the Activity [9] was 5% and the Activity [10] was 16%. The Activity [11] was 73% and the IC50 [12] was 0.3 nM.
